One data set relates to HEK293. Put plainly: Cytotoxicity against HEK293 cells assessed as cell viability incubated for 48 hrs by MTT assay. The conditions noted are these: Homo sapiens, HEK293, 48 h. The class given is cell-based. The method in brief:
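HEK293 cells seeded in 96-well plates and held overnight at 37 °C, 5% CO2, 95% humidity. Cells were treated with 500, 250, 125, 62.5, 31.25 and 15.625 (units not given) for 48 h, washed twice with phosphate buffer, then given MTT (5 mg/mL stock) for 4 h at 37 °C. Formazan was dissolved in DMSO and absorbance read at 570 nm.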
(In general: Tetrazolium dyes change colour on reduction, which living cells bring about.)

Data set [1] relates to Mycobacterium tuberculosis. In words: Antitubercular activity against Mycobacterium tuberculosis H37Rv incubated for 5 days by microplate alamar blue assay. The class given is functional. To be noted: 120 h. In a few lines:
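M. tuberculosis H37Rv grown with compound in microplate Alamar Blue assay; plates sealed and incubated at 37 °C for five days. A 1:1 mix of Alamar Blue reagent and 10% Tween 80 was then added, followed by another 24 h. Blue was scored as no growth and pink as growth. MIC was the lowest concentration preventing blue-to-pink change.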
Background: Alamar Blue is a resazurin reagent that responds to reducing activity.

Data set [2] is described as follows: Chemical stability of compound in DMF at 5 x 10^-5 M incubated for 24 hrs by spectrometric analysis. It counts as physicochemical. The conditions noted are these: 50 µM. The method in brief:
(§1)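 Compound stock prepared in DMF, then diluted with DMF or with buffers of pH 6–8 to 5 × 10⁻⁵ M. Samples were kept at room temperature. UV absorption and fluorescence emission spectra were recorded and their patterns compared over 24 h and 72 h.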

Data set [3] is described as follows: Chemical stability of compound in pH 6 to 8 buffer at 5 x 10^-5 M incubated for 72 hrs by spectrometric analysis. The class given is physicochemical. To be noted: pH 6, 72 h, 50 µM. The method in brief:
as §1

Data set [4] is described as follows: Chemical stability of compound in pH 6 to 8 buffer at 5 x 10^-5 M incubated for 24 hrs by spectrometric analysis. It counts as physicochemical. The conditions noted are these: pH 6, 24 h, 50 µM. The method in brief: as §1
The nature of data set [5]: Chemical stability of compound in DMF at 5 x 10^-5 M incubated for 72 hrs by spectrometric analysis. The conditions noted are these: 50 µM. It counts as physicochemical. The method in brief:
as §1

Structures are written as SMILES. ≈ marks a conversion by molar mass, not a printed value.

By IC50 is commonly meant the point on the concentration scale where inhibition reaches its midpoint. The MIC is the least concentration at which growth counts as inhibited. Low readings indicate inhibition by little substance, high ones a need for much substance. Turning to `Cc1cccc2c(Cn3cc(Cn4c(C)cc(=O)n(Cc5cn(Cc6cc(=O)[nH]c7c(C)cccc67)nn5)c4=O)nn3)cc(=O)[nH]c12`, in the data set with HEK293, the IC50 came out at 1.15 mM. Also, in data set [1], the minimum inhibitory concentration (MIC) is 79.3 µM (≈ 50 µg/mL).
As for `Cc1cccc2c(Cn3cc(Cn4c(=O)n(Cc5cn(Cc6cc(=O)[nH]c7c(C)cccc67)nn5)c5ccccc54)nn3)cc(=O)[nH]c12`, the Stability result in data set [2] was “Stable”; in data set [3] it was “Unstable”; in data set [4], “Stable”; in data set [5], “Unstable”. The half-maximal inhibitory concentration (IC50) with HEK293 is 4.34 mM. In data set [1], this compound gave an MIC of 2.5 µM (≈ 1.6 µg/mL).
In data set [1], `Cc1cc(C)c2c(Cn3cc(Cn4cnc5c4c(=O)n(C)c(=O)n5C)nn3)cc(=O)oc2c1` came in with an MIC of 111 µM (≈ 49.7 µg/mL).
Take `O=c1cc(Cn2cc(Cn3c(=O)n(Cc4cn(Cc5cc(=O)[nH]c6cc(Cl)ccc56)nn4)c4ccccc43)nn2)c2ccc(Cl)cc2[nH]1`: the Stability result is “Stable” in data set [2], “Unstable” in data set [3], “Stable” in data set [4] and “Unstable” in data set [5]. Moreover, in the data set with HEK293, the IC50 was determined as 4.57 mM. For the same compound, in data set [1], it took 2.35 µM (≈ 1.6 µg/mL) to inhibit growth (MIC).
Take `O=c1cc(Cn2cc(Cn3c(=O)n(Cc4cn(Cc5cc(=O)oc6ccc7ccccc7c56)nn4)c4ccccc43)nn2)c2c(ccc3ccccc32)o1`: the Stability result in data set [2] is “Stable”; in data set [3] it was “Unstable”; in data set [4], “Stable”; in data set [5] it was “Unstable”. Also, the half-inhibitory concentration (IC50) in the data set on HEK293 worked out at 1.13 mM. Further, the MIC in data set [1] is 8.76 µM (≈ 6.24 µg/mL).
Turning to `Cc1cccc2c(Cn3cc(Cn4cnc5c4c(=O)n(C)c(=O)n5C)nn3)cc(=O)[nH]c12`, in the data set with HEK293, the half-inhibitory concentration (IC50) was 5.04 mM. Further, it took 116 µM (≈ 50 µg/mL) to inhibit growth in data set [1] (MIC).
With `O=c1cc(Cn2cc(Cn3c(=O)n(Cc4cn(Cc5cc(=O)oc6c5ccc5ccccc56)nn4)c4ccccc43)nn2)c2ccc3ccccc3c2o1`, the Stability entry in data set [2] is recorded as “Stable”; in data set [3], “Unstable”; in data set [4], “Stable”; in data set [5], “Unstable”. Also, the 50% inhibitory concentration (IC50) in the data set on HEK293 amounted to 3.13 mM. Besides, the minimum inhibitory concentration (MIC) in data set [1] is 2.34 µM (≈ 1.67 µg/mL).
For the compound `COc1ccc2oc(=O)cc(Cn3cc(Cn4c(=O)n(Cc5cn(Cc6cc(=O)oc7ccc(OC)cc67)nn5)c5ccccc54)nn3)c2c1`, the Stability result in data set [2] is “Stable”; in data set [3], “Unstable”; in data set [4], “Stable”; in data set [5], “Unstable”. Moreover, the 50% inhibitory concentration (IC50) in the data set on HEK293 is 4.12 mM. Further, the MIC in data set [1] turned out to be 4.64 µM (≈ 3.12 µg/mL).
With `CC(C)c1ccc2oc(=O)cc(Cn3cc(Cn4c(=O)n(Cc5cn(Cc6cc(=O)oc7ccc(C(C)C)cc67)nn5)c5ccccc54)nn3)c2c1`, the Stability result is recorded as “Stable” in data set [2], “Unstable” in data set [3], “Stable” in data set [4] and “Unstable” in data set [5]. Besides, the IC50 in the data set with HEK293 turned out to be 3.2 mM. In data set [1], this compound registered a minimum inhibitory concentration (MIC) of 2.49 µM (≈ 1.73 µg/mL).
With `Cc1ccc2oc(=O)cc(Cn3cc(Cn4c(C)cc(=O)n(Cc5cn(Cc6cc(=O)oc7ccc(C)cc67)nn5)c4=O)nn3)c2c1`, the IC50 in the data set with HEK293 was 1.28 mM. Besides, the MIC in data set [1] was 79.1 µM (≈ 50 µg/mL).
Consider `Cc1cc(C)c2c(Cn3cc(Cn4c(=O)n(Cc5cn(Cc6cc(=O)oc7cc(C)cc(C)c67)nn5)c5ccccc54)nn3)cc(=O)oc2c1`, for which the Stability result in data set [2] was “Stable”; in data set [3], “Unstable”; in data set [4], “Stable”; in data set [5], “Unstable”. For the same compound, the IC50 in the data set on HEK293 amounted to 0.943 mM. The same compound gave an MIC in data set [1] of 2.39 µM (≈ 1.6 µg/mL).
As to `O=c1cc(Cn2cc(Cn3c(=O)n(Cc4cn(Cc5cc(=O)[nH]c6ccc(Cl)cc56)nn4)c4ccccc43)nn2)c2cc(Cl)ccc2[nH]1`, the Stability result was “Stable” in data set [2], “Unstable” in data set [3], “Stable” in data set [4] and “Unstable” in data set [5]. Further, the half-maximal inhibitory concentration (IC50) in the data set with HEK293 was 12.3 mM. The compound also had a minimum inhibitory concentration (MIC) in data set [1] of 2.35 µM (≈ 1.6 µg/mL).
As to `Cc1cc(C)c2c(Cn3cc(Cn4c(C)cc(=O)n(Cc5cn(Cc6cc(=O)oc7cc(C)cc(C)c67)nn5)c4=O)nn3)cc(=O)oc2c1`, the MIC in data set [1] came out at 75.7 µM (≈ 50 µg/mL).
In the case of `COc1ccc2oc(=O)cc(Cn3cc(Cn4cnc5c4c(=O)n(C)c(=O)n5C)nn3)c2c1`, the IC50 in the data set on HEK293 worked out at 1.38 mM. The MIC in data set [1] is 55.6 µM (≈ 25 µg/mL).
Turning to `Cc1ccc2c(Cn3cc(Cn4c(C)cc(=O)n(Cc5cn(Cc6cc(=O)oc7cc(C)ccc67)nn5)c4=O)nn3)cc(=O)oc2c1`, the MIC in data set [1] came to 79.1 µM (≈ 50 µg/mL).
For `Cc1ccc2c(Cn3cc(Cn4c(=O)n(Cc5cn(Cc6cc(=O)oc7c(C)c(C)ccc67)nn5)c5ccccc54)nn3)cc(=O)oc2c1C`, the Stability result in data set [2] is reported as “Stable”; in data set [3], “Unstable”; in data set [4], “Stable”; in data set [5], “Unstable”. In the data set with HEK293, the IC50 was determined as 3.43 mM. In data set [1], the minimal inhibitory concentration (MIC) stood at 2.39 µM (≈ 1.6 µg/mL).
`Cc1ccc2oc(=O)cc(Cn3cc(Cn4cnc5c4c(=O)n(C)c(=O)n5C)nn3)c2c1`: the concentration for half-maximal inhibition (IC50) in the data set with HEK293 amounted to 1.11 mM. In addition, the MIC in data set [1] turned out to be 115 µM (≈ 50 µg/mL).
For the compound `O=c1cc(Cn2cc(Cn3c(=O)n(Cc4cn(Cc5cc(=O)oc6ccc(Cl)cc56)nn4)c4ccccc43)nn2)c2cc(Cl)ccc2o1`, the Stability entry was “Stable” in data set [2], “Unstable” in data set [3], “Stable” in data set [4] and “Unstable” in data set [5]. This compound had an MIC in data set [1] of 18.3 µM (≈ 12.5 µg/mL).
Regarding `O=c1cc(Cn2cc(Cn3c(=O)n(Cc4cn(Cc5cc(=O)[nH]c6ccccc56)nn4)c4ccccc43)nn2)c2ccccc2[nH]1`, the Stability entry in data set [2] is “Stable”; in data set [3], “Unstable”; in data set [4], “Stable”; in data set [5], “Unstable”. Also, in data set [1], the lowest concentration to inhibit growth (MIC) was 10.2 µM (≈ 6.25 µg/mL).
On to `COc1ccc2oc(=O)cc(Cn3cc(Cn4c(C)cc(=O)n(Cc5cn(Cc6cc(=O)oc7ccc(OC)cc67)nn5)c4=O)nn3)c2c1`, for which the 50% inhibitory concentration (IC50) with HEK293 was 1.52 mM. In addition, the MIC in data set [1] was found to be 75.2 µM (≈ 50 µg/mL).
Regarding `Cc1ccc2oc(=O)cc(Cn3cc(Cn4c(=O)n(Cc5cn(Cc6cc(=O)oc7ccc(C)cc67)nn5)c5ccccc54)nn3)c2c1`, the Stability result is “Stable” in data set [2], “Unstable” in data set [3], “Stable” in data set [4] and “Unstable” in data set [5]. Besides, in the data set with HEK293, the IC50 came to 3.58 mM. This compound came in with an MIC in data set [1] of 2.49 µM (≈ 1.6 µg/mL).
`Cc1ccc2c(Cn3cc(Cn4c(=O)n(Cc5cn(Cc6cc(=O)oc7cc(C)ccc67)nn5)c5ccccc54)nn3)cc(=O)oc2c1`: the Stability entry is listed as “Stable” in data set [2], “Unstable” in data set [3], “Stable” in data set [4] and “Unstable” in data set [5]. Further, the IC50 in the data set on HEK293 came to 3.52 mM. In addition, in data set [1], inhibition of growth (MIC) required 2.49 µM (≈ 1.6 µg/mL).
In the case of `COc1ccc2c(Cn3cc(Cn4c(=O)n(Cc5cn(Cc6cc(=O)oc7cc(OC)ccc67)nn5)c5ccccc54)nn3)cc(=O)oc2c1`, the Stability result is recorded as “Stable” in data set [2], “Unstable” in data set [3], “Stable” in data set [4] and “Unstable” in data set [5]. Also, the IC50 with HEK293 amounted to 4.62 mM. In data set [1], the MIC stood at 2.37 µM (≈ 1.59 µg/mL).
`O=C(O)c1cn(C2CC2)c2cc(N3CCNCC3)c(F)cc2c1=O` [CIPROFLOXACIN] returned an MIC in data set [1] of 9.43 µM (≈ 3.12 µg/mL).
`NC(=O)c1cnccn1` [PYRAZINAMIDE] returned an MIC in data set [1] of 25.4 µM (≈ 3.12 µg/mL).
The same measure, in the same setting: the result for `CN[C@@H]1[C@H](O[C@H]2[C@H](O[C@H]3[C@H](O)[C@@H](O)[C@H](N=C(N)N)[C@@H](O)[C@@H]3N=C(N)N)O[C@@H](C)[C@]2(O)C=O)O[C@@H](CO)[C@H](O)[C@H]1O` [STREPTOMYCIN] reads 10.7 µM (≈ 6.25 µg/mL).
